GalR3 antagonist = blocks the human galanin receptor 3 | O60755 | HEK293 GalR3-CNG cAMP membrane potential fluorescence; galR3 body fused to GalR1 C-terminus | inhibition, % at 3 µM | 360,000 compounds, 0.44% hits | AID 651719;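 active = inhibition above the screen-wide average plus 3 SD, cut at about 13% in these data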;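 also: forskolin and galanin both at EC90 stimulate the cells; cAMP rise reported by CNG channel membrane potential dye signal; 0% = forskolin plus galanin with DMSO and 100% = forskolin alone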
Target sequence (O60755 1-299 limits assumed): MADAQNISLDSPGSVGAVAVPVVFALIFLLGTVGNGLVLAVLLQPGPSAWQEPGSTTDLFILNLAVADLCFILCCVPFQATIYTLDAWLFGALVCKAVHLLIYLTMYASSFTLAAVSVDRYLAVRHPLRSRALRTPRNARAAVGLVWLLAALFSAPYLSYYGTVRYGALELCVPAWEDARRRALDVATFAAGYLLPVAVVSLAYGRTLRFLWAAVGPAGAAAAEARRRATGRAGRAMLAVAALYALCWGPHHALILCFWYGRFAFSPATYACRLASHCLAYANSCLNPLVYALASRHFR
OX1R antag-1 = human HCRTR1 antagonism. AID 434989. O43613. inhibition, % at 5 µM. CHO/OX1R cells, Fluo-8 calcium fluorescence, orexin A. 330,000 compounds, 0.43% hits;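 active = inhibition above its plate's threshold, mean inhibition of all tested compounds on the plate plus 3 SD, cut at about 37% in these data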;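 also: 0% = orexin A challenge wells and 100% = SB-334867-A antagonist wells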
TAAR1 antag = human TAAR1 antagonism | 360,000 compounds, 1.5% hits | CHO RD-HGA16 TAAR1, Fluo-8 calcium fluorescence, antagonist | inhibition, % at 3 µM | AID 624466;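 active = inhibition above a per-plate cutoff, the mean inhibition of test compounds on that plate plus 3 SD, cut at about 49% in these data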;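 also: 0% = DMSO plus EC80 beta-PEA response and 100% = DMSO alone without agonist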
Target sequence (Q96RJ0 whole entry, looked up): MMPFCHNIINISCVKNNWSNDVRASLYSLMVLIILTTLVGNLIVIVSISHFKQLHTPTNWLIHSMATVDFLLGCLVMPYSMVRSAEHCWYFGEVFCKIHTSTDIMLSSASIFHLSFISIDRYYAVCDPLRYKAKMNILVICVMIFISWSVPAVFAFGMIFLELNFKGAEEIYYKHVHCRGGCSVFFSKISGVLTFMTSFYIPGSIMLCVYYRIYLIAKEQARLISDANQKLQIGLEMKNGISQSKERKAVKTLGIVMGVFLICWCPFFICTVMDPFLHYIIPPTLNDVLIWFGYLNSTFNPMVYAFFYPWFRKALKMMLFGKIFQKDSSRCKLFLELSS
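test system = CHO RD-HGA16 cells bearing hTAAR1 | replication = singlicate | controls = DMSO-only wells and EC80 β-PEA-stimulated wells | reagent = EC80 β-phenethylamine stimulus | read-out basis = percent inhibition of PEA-evoked calcium signal, max/basal emission ratio | schedule = seeding 17-24 h prior, 75-min 37 °C, 30-min RT dye loading | signal = kinetic Fluo-8 calcium fluorescence measurement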
OX1R antag-2 = OX1R (human) antagonism; 330,000 compounds, 1.8% hits; O43613; inhibition, % at 6.6 µM; OX1R-expressing cells, FRET antagonist read-out; in the data active = inhibition mostly above about 38%, no sharp cut-off; inactive = mostly below about 40%;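 also: 0% = agonist challenge alone and 100% = reference antagonist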
TAAR1 ag = agonists of human TAAR1 | CHO RD-HGA16 TAAR1, Fluo-8 calcium fluorescence; vehicle wells 0%, saturating PEA agonist 100% | activation, % at 3 µM | 360,000 compounds, 0.99% hits;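 active = activation above the mean activation of all test compounds in the run plus 3 SD, cut at about 38% in these data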
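test system = CHO RD-HGA16 cells carrying human TAAR1 plus Gα16 | schedule = 17-24 h seeding, 75 min 37 °C dye, 30 min RT | compound dosing = 3 µM single concentration | control set = DMSO and PEA EC100 | replicates = n 1 | signal = Fluo-8 fluorescence, 5 s baseline then 140 s kinetic read | measure = percent activation vs PEA EC100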
CHO parental Ca = counter-screen for OX1R antagonists: effect in parental CHO cells; parental CHO-K1, ATP-induced calcium, Fluo-8 fluorescence; inhibition, % at 5.6 µM; 330,000 compounds, 0.63% hits; AID 463079;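 active = inhibition above that plate's mean sample inhibition plus 3 SD, cut at about 26% in these data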;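 also: 0% = ATP-challenged DMSO wells and 100% = DMSO wells without ATP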
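Measured by: calcium-sensitive Fluo-8 fluorescence / Test system: CHO parental line / Controls: ATP-challenged DMSO wells low, unchallenged DMSO wells high / Measure: % inhibition / Compound: single nominal dose of 5.6 µM per compound / Replicates: single well per compound, no replicates / Reagent: ATP as calcium-mobilizing challenge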
Starred values were filed as active, the others as inactive; nt = not tested or not shown. Sampled rows, rich in hits. Any-hit rate of the full collection: about 4.3%.

SMILES	GalR3 antagonist	OX1R antag-1	TAAR1 antag	OX1R antag-2	TAAR1 ag	CHO parental Ca
CCOC(=O)C1=C(N)N2C(=O)C(C)SC2=C(C(=O)OC)C1c1ccccc1OC (stereo not drawn)	-3.2	-0.7	13.6	-4.6	37.5*	-31.8
COc1ccc(-c2cc(C(=O)N(C)CCc3ccc(OC)c(OC)c3)c3ccccc3n2)cc1	-3.2	nt	49.4*	nt	12.1	nt
O=C(NN=Cc1c(O)ccc2ccccc12)c1ccncc1	-6.3	nt	-14.6	nt	13.0	nt
CCOP(=O)(OCC)C(C)(C)NC(=O)c1cc([N+](=O)[O-])cc([N+](=O)[O-])c1	-3.9	7.6	-3.2	59.3*	8.3	-3.3
C[C@@H]1CN([C@@H](C)CO)C(=O)CCCn2cc(nn2)CO[C@H]1CN(C)C(=O)c1cc(-c2ccccc2)on1	-2.2	nt	-4.1	nt	0.0	nt
COc1cccc(/C=N/n2c(-c3ccco3)nc3ccccc3c2=O)c1	-0.6	-22.5	49.2*	38.9	13.6	-15.6
O=C(COC(=O)Cc1ccccc1F)NNC(=O)c1ccc([N+](=O)[O-])cc1	3.0	-0.5	-37.0	63.1*	3.1	-7.9
O=C(CSCc1ccc(Cl)cc1)Nc1cc([N+](=O)[O-])ccc1O	-0.2	13.8	30.5	104.6*	10.9	4.8
O=[N+]([O-])c1ccc(-c2ccc(C=Nc3cccc4ccccc34)o2)cc1	-3.4	-2.6	-3.5	47.9*	-4.1	4.9
COc1cccc(/C=C/C(=O)N2CCN(S(=O)(=O)c3ccccc3)CC2)c1	-5.8	nt	-16.2	nt	1.2	nt
CN1CCN(C2Cc3cc(Cl)ccc3Sc3cc(F)ccc32)CC1 (stereo not drawn)	-10.0	1.0	8.2	17.9	30.7	4.7
O=C(Nc1ccc([N+](=O)[O-])cn1)c1ccc(Br)o1	-4.8	-4.9	-17.1	64.1*	-0.4	-9.8
CC(C)(C)OC(=O)NCC(=O)NNC(=O)C(C(=O)OCc1ccccc1)c1ccccc1 (stereo not drawn)	-0.7	-15.9	-16.9	6.0	3.6	-20.6
O=C(CSc1n[nH]c(-c2ccc(Br)cc2)n1)NC1CCCC1	-0.7	-2.4	66.7*	3.2	43.2*	-7.6
CCCCN1C(=O)C(CC(=O)NCCc2ccccn2)CC(C(=O)N(C)C)=C1C (stereo not drawn)	-4.1	nt	-14.8	nt	22.1	nt
Cc1ccc(C(NC(=O)Nc2ccccn2)C(Cl)(Cl)Cl)cc1F (stereo not drawn)	-6.9	-23.4	-1.6	12.8	-3.2	-18.8
Cc1ccc(OCCOC(=O)c2cc(S(=O)(=O)N3CCCCC3)ccc2N2CCOCC2)cc1	-8.2	35.0	50.1*	10.3	0.1	12.6
CCOC(=O)c1cn(Cc2ccccc2)c2cc(C)nn2c1=O	-5.0	-23.7	-7.8	15.4	2.8	11.7
Cc1cc(N2CCN(C(C(=O)NC3CCCC3)c3ccc(-c4ccccc4)cc3)CC2)c2ccccc2n1 (stereo not drawn)	-6.6	nt	-17.4	nt	-1.0	nt
O=C(NCCO)c1ccc2c3n(nc2c1)-c1ccc(Cl)cc1CO3	-1.4	-11.3	2.8	37.5	9.3	-5.2
O=C(Nc1ccc(SC(F)F)cc1)c1ccc2nccnc2c1	-4.7	85.6*	48.4	51.8*	10.8	51.9*
COc1ccc(-c2coc3c(C(=O)NCC4CCOCC4)cccc23)c(C)c1	-6.3	nt	26.6	nt	2.6	nt
CC(C)CCNc1nc(N)c([N+](=O)[O-])c(NCC2CCCO2)n1 (stereo not drawn)	-9.6	-46.7	-7.8	34.4	38.5*	-28.7
CC(C)C(c1nnnn1C(C)(C)C)N1CCC(Cc2ccccc2)CC1 (stereo not drawn)	-1.3	-4.7	23.4	6.4	-1.4	41.8*
C=CC[C@H](CC(=O)N(CCO)Cc1ccccc1)C(=O)NC[C@H](OC(=O)[C@@H](CC=C)CC(=O)OC(C)(C)C)c1ccccc1	-6.9	10.4	49.0*	7.0	12.5	-16.3
SMILES	GalR3 antagonist	OX1R antag-1	TAAR1 antag	OX1R antag-2	TAAR1 ag	CHO parental Ca
Cc1csc(=NC(=O)c2ccccc2)n1C	-4.6	-12.9	-7.2	8.7	22.3	-5.8
CC(=O)Nc1sc(N/N=C/c2ccccc2)nc1-c1ccc(C)cc1	-1.7	-18.5	30.8	10.6	-1.5	-16.4
COc1ccccc1N(C)S(=O)(=O)c1ccc(C(=O)NCC2CCCCC2)cc1	1.0	1.1	53.2*	6.0	11.9	-17.1
CC1CCN(C(=O)c2ccc(NS(=O)(=O)c3ccccc3)cc2)CC1	-1.8	-4.0	11.2	33.0	7.2	4.8
CCOC(OCC)c1cn(Cc2ccc(C(=O)c3ccccc3)cc2)nn1	-7.7	4.3	10.4	33.0	4.9	44.2*
COc1ccc(NC(=O)c2ccc(CN3CCN(c4ccccc4)CC3)cc2)cc1	5.6	-17.6	22.4	6.9	39.9*	-1.7
CC(=O)OCC12COC3c4ccccc4OC(C)(CC1C)C3C2C (stereo not drawn)	-3.9	-19.6	-2.6	5.4	0.5	-16.8
Cc1c(C(=O)Nc2ccccc2)sc2nc(-c3ccccc3)cn12	-2.8	-2.2	50.6*	28.6	23.5	4.6
CC(C)C1OC(CCc2ccccc2)Cc2[nH][nH]c(=O)c21 (stereo not drawn)	-6.5	nt	-25.9	nt	1.1	nt
O=C(N/N=C/c1ccc(O)cc1O)C(=O)N/N=C/c1ccc(O)cc1O	-2.5	-12.3	-15.4	69.8*	5.2	-11.7
Cn1cc(C(=O)N/N=C/c2c(O)ccc3ccccc23)ccc1=O	-8.4	-12.1	-13.7	38.5*	1.4	-11.5
Cc1cc(-c2ccc(C)c(S(=O)(=O)NCCCN3CCN(c4ccccc4F)CC3)c2)on1	-6.8	66.8*	19.2	40.3	6.8	61.4*
CN(C)CCOc1ccc(C(C)(C)c2ccccc2)cc1	-1.2	-7.6	-14.6	-2.2	7.9	-5.4
COc1ccc(/C=N/Nc2ccc([N+](=O)[O-])cc2)cc1O	-4.9	4.4	23.5	1.1	40.3*	6.6
CC(=O)c1cc(Cl)ccc1OC(=O)c1ccco1	-6.0	-6.8	12.6	9.4	5.7	-5.8
COCCCC1CCN(C(=O)C2CCC(=O)N(CC3CCCCC3)C2)CC1 (stereo not drawn)	-2.5	nt	-9.6	nt	1.9	nt
COc1cccc(C(=O)N[C@@H](Cc2cccnc2)C(=O)N2CCC[C@H]2C(=O)NCc2ccccc2)c1	0.2	nt	-6.1	nt	0.1	nt
COc1ccc2cc3cc(C(=O)NCc4ccccn4)oc3nc2c1	2.4	-16.3	-10.2	60.6*	1.2	-31.4
CCCCN1C(=O)C(=O)NC[C@@H]1CC1CCCCC1	-3.4	nt	-20.2	nt	0.8	nt
COc1ccccc1C(=O)NC(=S)Nc1ccc(N2CCN(C(=O)c3ccco3)CC2)cc1	-2.8	-4.5	-4.4	18.7	3.8	-19.6
